# According to paper PMC5381633 (Genome Biology and Evolution, 2017):
# Columns and labels:
# LXRβ = conditions: human and mouse LXRs; ref Reschly et al. 2008; cited from earlier work
# LXRα = conditions: human and mouse LXRs; ref Reschly et al. 2008; cited from earlier work
# L. japonicum LXR = target: T1, L. japonicum LXR (Lethenteron camtschaticum, UniProt A0A1S6EKM6); assay: GAL4-LBD chimeric receptor luciferase transactivation assay in COS-1 cells; format: cell-based
# T1 sequence (A0A1S6EKM6 89-387): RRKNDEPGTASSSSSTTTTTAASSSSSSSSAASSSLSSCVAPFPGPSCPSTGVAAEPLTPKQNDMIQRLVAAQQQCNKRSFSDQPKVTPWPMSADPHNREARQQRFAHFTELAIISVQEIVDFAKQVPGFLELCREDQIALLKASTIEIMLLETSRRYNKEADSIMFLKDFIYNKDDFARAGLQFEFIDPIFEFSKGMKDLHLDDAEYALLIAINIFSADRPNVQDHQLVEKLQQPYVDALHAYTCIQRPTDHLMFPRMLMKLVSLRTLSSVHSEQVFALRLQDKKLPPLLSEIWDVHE
# Summary of the method: (§1)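 The receptor's ligand-binding domain plus hinge was fused to the GAL4 DBD in pBIND. COS-1 cells were seeded 24 h before lipofection with 500 ng receptor plasmid and 1,000 ng GAL4UAS-luc2P reporter. After 5 h, medium became phenol red-free DMEM/10% charcoal-stripped FBS with compound in DMSO (oxysterols 10^1–10^5.5 nM). Dual-luciferase was read 24 h post-transfection, in triplicate over three experiments, as mean ± SE. EC50 came from sigmoidal dose–response curves. Normalized fold activation was compared by one-way ANOVA/Holm–Sidak.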
# tunicate LXR = conditions: ref Reschly et al. 2008; cited from earlier work
# L. erinacea LXRα = target: T2, L. erinacea LXRα (Leucoraja erinacea, UniProt A0A1S6EKM1); assay: GAL4-LBD chimeric receptor luciferase transactivation assay in COS-1 cells; format: cell-based; conditions: all tested concentrations, P < 0.001
# T2 sequence (A0A1S6EKM1 181-451): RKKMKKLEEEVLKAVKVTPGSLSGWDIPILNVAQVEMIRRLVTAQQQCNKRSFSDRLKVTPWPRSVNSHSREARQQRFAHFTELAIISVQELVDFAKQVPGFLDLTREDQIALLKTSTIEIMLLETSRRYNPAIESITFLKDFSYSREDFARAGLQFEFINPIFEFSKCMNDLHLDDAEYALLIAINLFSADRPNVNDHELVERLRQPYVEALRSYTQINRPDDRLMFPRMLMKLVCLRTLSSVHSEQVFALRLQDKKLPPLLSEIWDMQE
# Summary of the method: as §1
# L. erinacea LXRβ = target: T3, L. erinacea LXRβ (Leucoraja erinacea, UniProt A0A1S6EKM5); assay: as above; format: cell-based; conditions: all tested concentrations, P < 0.001
# T3 sequence (A0A1S6EKM5 2-271): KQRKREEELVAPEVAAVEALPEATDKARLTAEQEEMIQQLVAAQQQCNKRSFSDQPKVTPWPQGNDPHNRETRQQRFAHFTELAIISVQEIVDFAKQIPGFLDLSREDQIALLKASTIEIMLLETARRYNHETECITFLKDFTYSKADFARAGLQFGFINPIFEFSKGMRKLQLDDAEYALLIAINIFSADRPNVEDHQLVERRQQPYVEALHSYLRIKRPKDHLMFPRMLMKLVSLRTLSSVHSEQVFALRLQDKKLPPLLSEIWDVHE
# Summary of the method: as §1
# B. lanceolatum LXR = target: T4, B. lanceolatum LXR (Branchiostoma lanceolatum, UniProt A0A8J9ZB24); assay: as above; format: cell-based
# T4 sequence (A0A8J9ZB24 168-437): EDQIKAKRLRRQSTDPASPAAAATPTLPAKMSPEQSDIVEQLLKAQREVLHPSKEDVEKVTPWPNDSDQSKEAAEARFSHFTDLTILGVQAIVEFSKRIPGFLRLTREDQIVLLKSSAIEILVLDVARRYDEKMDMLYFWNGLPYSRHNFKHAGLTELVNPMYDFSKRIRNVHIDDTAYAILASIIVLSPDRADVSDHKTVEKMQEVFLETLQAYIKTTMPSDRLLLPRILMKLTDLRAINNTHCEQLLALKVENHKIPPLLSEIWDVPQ
# Summary of the method: as §1
SMILES,activation of LXRβ (in words) (LXRβ),activation of LXRα (in words) (LXRα),transcriptional activation of lamprey LXR (in words) (L. japonicum LXR),activation of tunicate LXR (in words) (tunicate LXR),other results
"C[C@H](CC[C@@H]1OC1(C)C)[C@H]1CC[C@H]2[C@@H]3CC=C4C[C@@H](O)CC[C@]4(C)[C@H]3CC[C@]12C [24,25-EC, 24(S),25-epoxycholesterol]",robustly activated,robustly activated,strongly induced,,
"O=Cc1c2[nH]c3ccccc3c2cc2[nH]c3ccccc3c12 [6-Formylindolo(3,2-b)carbazole]",,,,strongly activated,
C[C@]12CC[C@@H](O)C[C@@H]1CC[C@@H]1[C@@H]2CC[C@]2(C)C=CC[C@@H]12 [androstenol],,,,induced,
O=S(=O)(c1ccccc1)N(CC(F)(F)F)c1ccc(C(O)(C(F)(F)F)C(F)(F)F)cc1 [T0901317],,,significant activations,,"agonistic response, little skate LXRα (in words) (L. erinacea LXRα): significant activations; agonistic response, little skate LXRβ (in words) (L. erinacea LXRβ): significant activations"
"C[C@H](CCCC(C)(C)O)[C@H]1CC[C@H]2[C@@H]3CC=C4C[C@@H](O)CC[C@]4(C)[C@H]3CC[C@]12C [25-HC, 25-hydroxycholesterol]",lower transcriptional responses,lower transcriptional responses,"prominent and statistically significant (P < 0.001), yet only at higher concentrations",,
"CC(C)[C@@H](O)CC[C@@H](C)[C@H]1CC[C@H]2[C@@H]3CC=C4C[C@@H](O)CC[C@]4(C)[C@H]3CC[C@]12C [24-HC, 24(S)-hydroxycholesterol]",robustly activated,robustly activated,strongly induced,,"transcriptional activation of amphioxus LXR (in words) (B. lanceolatum LXR): residually, but significantly, activated"
C[C@@]12CCC[C@H]1[C@@H]1CC[C@H]3C[C@@H](O)CC[C@]3(C)[C@H]1CC2 [androstanol],,,,induced,
